Experimental data from ChEMBL document CHEMBL1138179, “Discovery of a novel nonphosphorylated pentapeptide motif displaying high affinity for Grb2-SH2 domain by the utilization of 3'-substituted tyrosine derivatives” (J Med Chem, 2006).
Numbered stars: 1 amine (or outer) side, 2 acyl side, 3 side chain; on linkers, the order of the positions; unused ones are H or OH. Bridge positions count the residues as written; N and C are the ends. Square brackets hold non-standard residues; d marks the D form. Peptide text beside a SMILES is read from it. Tyr(3-NO2) = N[C@@H](Cc1ccc(O)c([N+](=O)[O-])c1)C(=O)O; X1 = O=C(O)c1cc(C[C@H](N[*:1])C(=O)[*:2])ccc1O; Tyr(3-OMe) = COc1cc(C[C@H](N)C(=O)O)ccc1O; Tyr(3-NH2) = Nc1cc(C[C@H](N)C(=O)O)ccc1O; Dopa = N[C@@H](Cc1ccc(O)c(O)c1)C(=O)O; Gla = N[C@@H](CC(C(=O)O)C(=O)O)C(=O)O; Aad = N[C@@H](CCCC(=O)O)C(=O)O; Ac6c = NC1(C(=O)O)CCCCC1; Ava = NCCCCC(=O)O; βAla = NCCC(=O)O

Key:
[1] = target: Growth factor receptor-bound protein 2 (Homo sapiens, UniProt P62993); assay: Inhibition of recombinant GRB2-SH2 domain
In short: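 Competitive SPR (BIAcore 3000): inhibitor premixed with recombinant Grb2-SH2 protein; binding at equilibrium measured to immobilized biotinylated SHC pTyr317 phosphopeptide (biotinyl-DDPS-pY-VNVQ). IC50 = concentration giving half-maximal competition; mean of at least two independent experiments.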

MDA-MB-453 = assay: cells; details: Homo sapiens

| IC50 [1] [µM] | IC50 (MDA-MB-453) [µM] | SMILES |
| --- | --- | --- |
| 11.2 |  | CC(C)C[C@@H]1NC(=O)[C@H](CC(C(=O)O)C(=O)O)NC(=O)C[S+]([O-])C[C@H](C(N)=O)NC(=O)CCNC(=O)[C@H](CC(N)=O)NC(=O)C2(CCCCC2)NC(=O)[C@H](Cc2ccc(O)c(N)c2)NC1=O (stereo partly drawn) |
| 0.058 | 0.019 | CC(C)C[C@@H]1NC(=O)[C@H](CC(C(=O)O)C(=O)O)NC(=O)C[S+]([O-])C[C@@H](C(N)=O)NC(=O)CCCCNC(=O)[C@H](CC(N)=O)NC(=O)C2(CCCCC2)NC(=O)[C@H](Cc2ccc(O)c(N)c2)NC1=O (stereo partly drawn) |
| 14 |  | CC(C)C[C@@H]1NC(=O)[C@H](CCCC(=O)O)NC(=O)C[S+]([O-])C[C@H](C(N)=O)NC(=O)CCCCNC(=O)[C@H](CC(N)=O)NC(=O)C2(CCCCC2)NC(=O)[C@H](Cc2ccc(O)c(N)c2)NC1=O (stereo partly drawn) |
| 200 |  | CC(C)C[C@@H]1NC(=O)[C@H](CC(C(=O)O)C(=O)O)NC(=O)C[S+]([O-])C[C@H](C(N)=O)NC(=O)[C@H](CC(N)=O)NC(=O)C2(CCCCC2)NC(=O)[C@H](Cc2ccc(O)c(N)c2)NC1=O (stereo partly drawn) |
| 1.55 |  | CC(C)C[C@@H]1NC(=O)[C@H](CC(C(=O)O)C(=O)O)NC(=O)C[S+]([O-])C[C@H](C(N)=O)NC(=O)CCCCNC(=O)[C@H](CC(N)=O)NC(=O)C2(CCCCC2)NC(=O)[C@H](Cc2ccc(O)c(N)c2)NC1=O (stereo partly drawn) |
| 1000 |  | CC(C)C[C@@H]1NC(=O)[C@H](CCCC(=O)O)NC(=O)C[S+]([O-])C[C@H](C(N)=O)NC(=O)CCCCNC(=O)[C@H](CC(N)=O)NC(=O)C2(CCCCC2)NC(=O)[C@H](Cc2ccc(O)cc2)NC1=O (stereo partly drawn) |
| 77 |  | CC(C)C[C@@H]1NC(=O)[C@H](CCCC(=O)O)NC(=O)C[S+]([O-])C[C@@H](C(N)=O)NC(=O)CCCCNC(=O)[C@H](CC(N)=O)NC(=O)C2(CCCCC2)NC(=O)[C@H](Cc2ccc(O)cc2)NC1=O (stereo partly drawn) |
| 212 |  | CC(C)C[C@@H]1NC(=O)[C@H](CCCC(=O)O)NC(=O)C[S+]([O-])C[C@H](C(N)=O)NC(=O)CCCCNC(=O)[C@H](CC(N)=O)NC(=O)C2(CCCCC2)NC(=O)[C@H](Cc2ccc(O)c(C(=O)O)c2)NC1=O (stereo partly drawn) |
| 97 |  | COc1cc(C[C@@H]2NC(=O)[C@H](CC(C)C)NC(=O)[C@H](CCCC(=O)O)NC(=O)C[S+]([O-])C[C@@H](C(N)=O)NC(=O)CCCCNC(=O)[C@H](CC(N)=O)NC(=O)C3(CCCCC3)NC2=O)ccc1O (stereo partly drawn) |
| 9.7 |  | CC(C)C[C@@H]1NC(=O)[C@H](CC(C(=O)O)C(=O)O)NC(=O)C[S+]([O-])C[C@@H](C(N)=O)NC(=O)[C@H](CC(N)=O)NC(=O)C2(CCCCC2)NC(=O)[C@H](Cc2ccc(O)c(N)c2)NC1=O (stereo partly drawn) |
| 16 |  | CC(C)C[C@@H]1NC(=O)[C@H](CCCC(=O)O)NC(=O)C[S+]([O-])C[C@@H](C(N)=O)NC(=O)CCCCNC(=O)[C@H](CC(N)=O)NC(=O)C2(CCCCC2)NC(=O)[C@H](Cc2ccc(O)c(C(=O)O)c2)NC1=O (stereo partly drawn) |
| 0.36 |  | CC(C)C[C@@H]1NC(=O)[C@H](CC(C(=O)O)C(=O)O)NC(=O)C[S+]([O-])C[C@@H](C(N)=O)NC(=O)CCNC(=O)[C@H](CC(N)=O)NC(=O)C2(CCCCC2)NC(=O)[C@H](Cc2ccc(O)c(N)c2)NC1=O (stereo partly drawn) |
| 550 |  | CC(C)C[C@@H]1NC(=O)[C@H](CCCC(=O)O)NC(=O)C[S+]([O-])C[C@H](C(N)=O)NC(=O)CCCCNC(=O)[C@H](CC(N)=O)NC(=O)C2(CCCCC2)NC(=O)[C@H](Cc2ccc(O)c(O)c2)NC1=O (stereo partly drawn) |
| 87 |  | CC(C)C[C@@H]1NC(=O)[C@H](CCCC(=O)O)NC(=O)C[S+]([O-])C[C@@H](C(N)=O)NC(=O)CCCCNC(=O)[C@H](CC(N)=O)NC(=O)C2(CCCCC2)NC(=O)[C@H](Cc2ccc(O)c(O)c2)NC1=O (stereo partly drawn) |
| 25 |  | CC(C)C[C@@H]1NC(=O)[C@H](CCCC(=O)O)NC(=O)C[S+]([O-])C[C@@H](C(N)=O)NC(=O)CCCCNC(=O)[C@H](CC(N)=O)NC(=O)C2(CCCCC2)NC(=O)[C@H](Cc2ccc(O)c([N+](=O)[O-])c2)NC1=O (stereo partly drawn) |
| 3.9 |  | CC(C)C[C@@H]1NC(=O)[C@H](CCCC(=O)O)NC(=O)C[S+]([O-])C[C@@H](C(N)=O)NC(=O)CCCCNC(=O)[C@H](CC(N)=O)NC(=O)C2(CCCCC2)NC(=O)[C@H](Cc2ccc(O)c(N)c2)NC1=O (stereo partly drawn) |
| 265 |  | CC(C)C[C@@H]1NC(=O)[C@H](CCCC(=O)O)NC(=O)C[S+]([O-])C[C@H](C(N)=O)NC(=O)CCCCNC(=O)[C@H](CC(N)=O)NC(=O)C2(CCCCC2)NC(=O)[C@H](Cc2ccc(O)c([N+](=O)[O-])c2)NC1=O (stereo partly drawn) |
| > 1000 |  | COc1cc(C[C@@H]2NC(=O)[C@H](CC(C)C)NC(=O)[C@H](CCCC(=O)O)NC(=O)C[S+]([O-])C[C@H](C(N)=O)NC(=O)CCCCNC(=O)[C@H](CC(N)=O)NC(=O)C3(CCCCC3)NC2=O)ccc1O (stereo partly drawn) |
| 93 |  | CC(C)C[C@@H]1NC(=O)[C@H](CCCC(=O)O)NC(=O)CSC[C@@H](C(N)=O)NC(=O)CCCCNC(=O)[C@H](CC(N)=O)NC(=O)C2(CCCCC2)NC(=O)[C@H](Cc2ccc(O)cc2)NC1=O ({CH2CO}-[Aad]LY[Ac6c]N[Ava]C-NH2; thioether N-7) |
| 135 |  | CC(C)C[C@@H]1NC(=O)[C@H](CCCC(=O)O)NC(=O)CSC[C@@H](C(N)=O)NC(=O)CCCCNC(=O)[C@H](CC(N)=O)NC(=O)C2(CCCCC2)NC(=O)[C@H](Cc2ccc(O)c(O)c2)NC1=O ({CH2CO}-[Aad]L[Dopa][Ac6c]N[Ava]C-NH2; thioether N-7) |
| 8.9 |  | CC(C)C[C@@H]1NC(=O)[C@H](CCCC(=O)O)NC(=O)CSC[C@@H](C(N)=O)NC(=O)CCCCNC(=O)[C@H](CC(N)=O)NC(=O)C2(CCCCC2)NC(=O)[C@H](Cc2ccc(O)c(N)c2)NC1=O ({CH2CO}-[Aad]L[Tyr(3-NH2)][Ac6c]N[Ava]C-NH2; thioether N-7) |
| 182 |  | CC(C)C[C@@H]1NC(=O)[C@H](CCCC(=O)O)NC(=O)CSC[C@@H](C(N)=O)NC(=O)CCCCNC(=O)[C@H](CC(N)=O)NC(=O)C2(CCCCC2)NC(=O)[C@H](Cc2ccc(O)c([N+](=O)[O-])c2)NC1=O ({CH2CO}-[Aad]L[Tyr(3-NO2)][Ac6c]N[Ava]C-NH2; thioether N-7) |
| 245 |  | COc1cc(C[C@@H]2NC(=O)[C@H](CC(C)C)NC(=O)[C@H](CCCC(=O)O)NC(=O)CSC[C@@H](C(N)=O)NC(=O)CCCCNC(=O)[C@H](CC(N)=O)NC(=O)C3(CCCCC3)NC2=O)ccc1O ({CH2CO}-[Aad]L[Tyr(3-OMe)][Ac6c]N[Ava]C-NH2; thioether N-7) |
| 88 |  | CC(C)C[C@@H]1NC(=O)[C@H](CCCC(=O)O)NC(=O)CSC[C@@H](C(N)=O)NC(=O)CCCCNC(=O)[C@H](CC(N)=O)NC(=O)C2(CCCCC2)NC(=O)[C@H](Cc2ccc(O)c(C(=O)O)c2)NC1=O ({CH2CO}-[Aad]L[X1][Ac6c]N[Ava]C-NH2; thioether N-7) |
| 22.5 |  | CC(C)C[C@@H]1NC(=O)[C@H](CC(C(=O)O)C(=O)O)NC(=O)CSC[C@@H](C(N)=O)NC(=O)[C@H](CC(N)=O)NC(=O)C2(CCCCC2)NC(=O)[C@H](Cc2ccc(O)c(N)c2)NC1=O ({CH2CO}-[Gla]L[Tyr(3-NH2)][Ac6c]NC-NH2; thioether N-6) |
| 0.19 |  | CC(C)C[C@@H]1NC(=O)[C@H](CC(C(=O)O)C(=O)O)NC(=O)CSC[C@@H](C(N)=O)NC(=O)CCCCNC(=O)[C@H](CC(N)=O)NC(=O)C2(CCCCC2)NC(=O)[C@H](Cc2ccc(O)c(N)c2)NC1=O ({CH2CO}-[Gla]L[Tyr(3-NH2)][Ac6c]N[Ava]C-NH2; thioether N-7) |
| 1.02 |  | CC(C)C[C@@H]1NC(=O)[C@H](CC(C(=O)O)C(=O)O)NC(=O)CSC[C@@H](C(N)=O)NC(=O)CCNC(=O)[C@H](CC(N)=O)NC(=O)C2(CCCCC2)NC(=O)[C@H](Cc2ccc(O)c(N)c2)NC1=O ({CH2CO}-[Gla]L[Tyr(3-NH2)][Ac6c]N[βAla]C-NH2; thioether N-7) |
